One experiment has as its system PC-3. The experiment can be described thus: Antiproliferative activity against human PC-3 cells assessed as reduction in cell viability incubated for 48 hrs by MTT assay. The settings on record: PC-3, 48 h. It counts as functional, cell-based. A digest of the protocol:
(§1)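 MTT assay. 5,000 cells per well in RPMI-1640 with 10% FBS and penicillin/streptomycin at 37 °C, 5% CO2. Compound added 24 h after seeding and left for 48 h. MTT was then added for 4 h at 37 °C, formazan dissolved in DMSO and absorbance read at 490 nm. IC50 calculated from three independent experiments.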

In the next experiment the test system is MGC-803. The experiment can be described thus: Antiproliferative activity against human MGC-803 cells assessed as reduction in cell viability incubated for 48 hrs by MTT assay. Type of experiment: functional, cell-based. The note with it: MGC-803, 48 h. A digest of the protocol: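 MTT assay. Compound added 24 h after seeding and left for 48 h. MTT was then added for 4 h at 37 °C, formazan dissolved in DMSO and absorbance read at 490 nm. IC50 calculated from three independent experiments.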

The subject of another experiment is HCT-116. Put plainly: Antiproliferative activity against human HCT-116 cells assessed as reduction in cell viability incubated for 48 hrs by MTT assay. Type of experiment: functional, cell-based. The note with it: HCT-116, 48 h. A digest of the protocol: as §1
For experiment [1], the system named is MGC-803/PTX (Homo sapiens). Put plainly: Cytotoxicity against human MGC-803/PTX cells assessed as reduction in cell viability at 15 nM incubated for 48 hrs by MTT assay relative to control.
Experiment [2] in a line: Inhibition of tubulin (unknown origin). On the set-up: species or system Homo sapiens.

Experimental findings from ChEMBL document CHEMBL4765386, “Discovery of tertiary amide derivatives incorporating benzothiazole moiety as anti-gastric cancer agents in vitro via inhibiting tubulin polymerization and activating the Hippo signaling pathway” (Eur J Med Chem, 2020) are described below.

Where only a bound is given, the exact number is not on record here.

In the case of `COc1ccc(CN(C(=O)CSc2nc3ccccc3s2)c2cc(OC)c(OC)c(OC)c2)cc1C(F)(F)F`, the IC50 with PC-3 was > 80 µM; with MGC-803 it was 25.2 µM; with HCT-116, > 80 µM.
For `COc1cc(N(Cc2ccc(F)cc2)C(=O)CSc2nc3ccccc3s2)cc(OC)c1OC`, the IC50 in the experiment with PC-3 is 50.8 µM; in the experiment with MGC-803, > 80 µM; with HCT-116, 59.8 µM.
`CC(=O)O[C@H]1C(=O)[C@@]2(C)[C@H]([C@H](OC(=O)c3ccccc3)[C@]3(O)C[C@H](OC(=O)[C@H](O)[C@@H](NC(=O)c4ccccc4)c4ccccc4)C(C)=C1C3(C)C)[C@]1(OC(C)=O)CO[C@@H]1C[C@@H]2O` [PACLITAXEL]: the inhibition at 0.015 µM in experiment [1] is < 15%.
Regarding `COc1ccc(CN(C(=O)CSc2nc3ccccc3s2)c2cc(OC)c(OC)c(OC)c2)cc1N=[N+]=[N-]`, the IC50 in the experiment on PC-3 was determined as 14.4 µM; in the experiment with MGC-803 it was 0.187 µM; with HCT-116, 2.86 µM.
With `COc1ccc(CN(C(=O)CSc2nc3ccccc3s2)c2cc(OC)c(OC)c(OC)c2)cc1N`, the results for the IC50 with PC-3, with MGC-803 and with HCT-116 were 7.51 µM, 0.084 µM and 0.491 µM, respectively.
Taken in the same sequence, the figures for `COc1cc(N(Cc2ccc(C)cc2)C(=O)CSc2nc3ccccc3s2)cc(OC)c1OC` were > 80 µM, 54.2 µM and > 80 µM.
The like results for `COc1ccc(CN(C(=O)CSc2nc3ccccc3s2)c2cc(OC)c(OC)c(OC)c2)cc1` were, in that order, 8.46 µM, 0.163 µM and 0.426 µM.
Take `COc1cc(N(Cc2ccc(Br)cc2)C(=O)CSc2nc3ccccc3s2)cc(OC)c1OC`: the IC50 with PC-3 is > 80 µM; with MGC-803, 48.1 µM; in the experiment with HCT-116 it was 63.8 µM.
As for `COc1cc(N2C(=O)[C@H](c3cccs3)[C@H]2c2cccc(N=[N+]=[N-])c2)cc(OC)c1OC`, the IC50 in experiment [2] was 2.26 µM.
Turning to `COc1cc(CN(C(=O)CSc2nc3ccccc3s2)c2cc(OC)c(OC)c(OC)c2)cc(OC)c1OC`, the figures for the IC50 with PC-3, with MGC-803 and in the experiment on HCT-116 were > 80 µM, 45.7 µM and 65.3 µM, respectively.
On to `COc1ccc(CN(C(=O)CSc2nc3ccccc3s2)c2cc(OC)c(OC)c(OC)c2)cc1Br`, for which the results for the IC50 in the experiment on PC-3, with MGC-803 and in the experiment with HCT-116 were 16 µM, 0.852 µM and 4.55 µM, respectively.
Taken in the same sequence, the figures for `COc1ccc(/C=C\c2cc(OC)c(OC)c(OC)c2)cc1OP(=O)(O)O` [FOSBRETABULIN] were 0.033 µM, 0.02 µM and 0.042 µM.
Taken in the same sequence, the figures for `COc1ccc2nc(SCC(=O)N(Cc3ccc(OC)c(O)c3)c3cc(OC)c(OC)c(OC)c3)sc2c1` were 4.11 µM, 0.071 µM and 0.352 µM.
The like results for `COc1ccc(CN(C(=O)CSc2nc3ccccc3s2)c2cc(OC)c(OC)c(OC)c2)cc1F` were, in that order, 20.1 µM, 0.416 µM and 1.83 µM.
`COc1ccc(CN(C(=O)CSc2nc3ccccc3s2)c2cc(OC)c(OC)c(OC)c2)cc1C`: the results for the IC50 with PC-3, in the experiment with MGC-803 and in the experiment with HCT-116 were 34.3 µM, 6.36 µM and 17.1 µM, respectively.
On to `COc1ccc(CN(C(=O)CSc2nc3cc(Br)ccc3s2)c2cc(OC)c(OC)c(OC)c2)cc1O`, for which the figures for the IC50 in the experiment with PC-3, with MGC-803 and in the experiment on HCT-116 were 8.21 µM, 0.372 µM and 3.38 µM, respectively.
Taken in the same sequence, the figures for `COc1ccc(CN(C(=O)CSc2nc3ccccc3s2)c2cc(OC)c(OC)c(OC)c2)cc1OC` were > 80 µM, 34.1 µM and 33.9 µM.
`COc1ccc(CN(C(=O)CSc2nc3ccccc3s2)c2cc(OC)c(OC)c(OC)c2)cc1[N+](=O)[O-]`: the IC50 in the experiment on PC-3 stood at 26.5 µM; in the experiment with MGC-803, 0.682 µM; with HCT-116 it was 1.28 µM.
As for `COc1ccc(CN(C(=O)CSc2nc3c(C)cccc3s2)c2cc(OC)c(OC)c(OC)c2)cc1O`, the IC50 in the experiment with PC-3 is 12.3 µM; with MGC-803, 0.493 µM; in the experiment with HCT-116, 0.852 µM.
Consider `COc1ccc(CN(C(=O)CSc2nc3cc(Cl)ccc3s2)c2cc(OC)c(OC)c(OC)c2)cc1O`, for which the IC50 came to 11.2 µM in the experiment on PC-3, 0.085 µM in the experiment on MGC-803 and 0.429 µM in the experiment on HCT-116.
The like results for `COc1cc2c(c(OC)c1OC)-c1ccc(OC)c(=O)cc1[C@@H](NC(C)=O)CC2` [COLCHICINE] were, in that order, 0.338 µM, 0.107 µM and 0.129 µM.
Taken in the same sequence, the figures for `COc1cc(N(Cc2ccccc2)C(=O)CSc2nc3ccccc3s2)cc(OC)c1OC` were 54.1 µM, 44.3 µM and 54.5 µM.
On to `COc1cc(N(Cc2ccc(Cl)cc2)C(=O)CSc2nc3ccccc3s2)cc(OC)c1OC`, for which the IC50 is > 80 µM in the experiment with PC-3, > 80 µM in the experiment on MGC-803 and 60.3 µM in the experiment on HCT-116.
